Test results taken from ChEMBL document CHEMBL4038311, “An Ursolic Acid Derived Small Molecule Triggers Cancer Cell Death through Hyperstimulation of Macropinocytosis” (J Med Chem, 2017).
The source made the active and inactive calls. The rule behind the calls is not given here.

Tests used:
Type in all cases: functional, cell-based
[1] = tested on: HeLa; experiment: Induction of methuosis in human HeLa cells assessed as increase in vacuole formation preincubated cells with dynamin inhibitor dynasore for 1 hr followed by compound addition measured after 24 hrs by phase contrast microscopic analysis
How it was run: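 HeLa cells grown in DMEM with 10% FBS, 100 U/ml penicillin and 100 µg/ml streptomycin at 37 °C, 5% CO2 humidified air. The inhibitor was added before compound exposure. Vacuolization was judged in live cells by phase-contrast microscopy.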

[2] = tested on: HeLa; experiment: Induction of macropinocytosis-like cytosolic vacuolization in human HeLa cells at 20 uM after 24 hrs by transmission electron microscopic analysis
How it was run: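 HeLa exposed to 20 µM for 24 h, then fixed, dehydrated and resin-embedded. Ultrathin sections on copper grids stained with uranyl acetate and lead citrate, then examined by TEM.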

[3] = tested on: HeLa; experiment: Anticancer activity against human HeLa cells assessed as decrease in cell viability at 20 uM preincubated cells with Z-VAD-FMK for 1 hr followed by compound addition measured after 48 hrs by CCK8 assay
How it was run: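 HeLa cells pretreated 1 h with 50 µM z-VAD-FMK, then given the compound. Viability read after 48 h by CCK-8 (450 nm), with DMSO-treated wells as control.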

[4] = tested on: HeLa; experiment: Anticancer activity against human HeLa cells assessed as vacuole formation at 20 uM after 12 hrs by phase contrast microscopic analysis
[5] = tested on: HeLa; experiment: Anticancer activity against human HeLa cells assessed as vacuole formation preincubated cells with 3-MA followed by compound addition measured after 24 hrs by phase contrast microscopic analysis
How it was run: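 HeLa cells pretreated 1 h with or without 3-MA before compound or DMSO. Phase-contrast images obtained after 24 h.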

Structure (SMILES): C[C@H]1[C@H](C)CC[C@]2(C(=O)O)CC[C@]3(C)C(=CC[C@@H]4[C@@]5(C)Cc6cnn(-c7ccc(C#N)cc7)c6C(C)(C)[C@@H]5CC[C@]43C)[C@H]12
- Activity [1]: inactive
- Activity [2]: Active
- Activity [3]: Active
- Activity [4]: Active
- Activity [5]: Active
